Test results from ChEMBL document CHEMBL1152561, “Evaluation of delocalized lipophilic cationic dyes as delivery vehicles for photosensitizers to mitochondria” (Bioorg Med Chem, 2009).
Active and inactive are the calls of the source. The rule behind the calls is not given here.

What was measured:
[1] = test system: R3230AC; test: Cytotoxicity against rat R3230AC cells up to 20 uM for 24 hrs in dark; type: functional, cell-based
[2] = n-Octanol-phosphate buffer partition coefficient, log D at pH 7.4 by shake-flask method; type: physicochemical
In short: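 Dye was added to saturation in equal volumes (2 mL) of n-octanol and pH 7.4 phosphate buffer. The mixture was sonicated 30 min and left to settle 4 h. Each layer was diluted in dichloromethane and absorbance measured. Log D7.4 was taken from the ratio of absorbances between the two layers.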

[3] = test system: R3230AC; test: Cellular uptake in rat R3230AC cells measured per cell at 10 uM after 24 hrs; type: ADME, cell-based
In short: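 R3230AC cells were grown in α-MEM with 10% bovine growth serum at 37 °C and 5% CO2. Dyes were diluted from 2 mM DMSO stocks. Intracellular dye content was measured by fluorescence at dye-appropriate excitation and emission wavelengths and converted using a fluorescence calibration curve.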

[4] = test system: R3230AC; test: Phototoxicity in rat R3230AC cells irradiated with halogen lamp pretreated 24 hrs before irradiation by MTT assay; type: functional, cell-based; settings: light or radiation study
In short: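 Cells were seeded at 1.0–1.5 × 10^4 per well, grown 24 h, then given 1–20 µM dye in complete medium for 24 h. After two saline rinses, cells in clear medium were irradiated with halogen broadband light (400–850 nm, water-filtered) at 3 mW cm−2 for 1 h while orbiting. They were refed and grown 24 h more. Viability was read by MTT as a percentage of light-exposed dye-free controls.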

[5] = test system: R3230AC; test: Stability in rat R3230AC cell lysate at 10 uM after 24 hrs; type: ADME, cell-based
In short: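 Cells seeded at 2.0–3.0 × 10^4 per well were grown 24 h, then exposed to dye in complete medium for 24 h. After two 0.9% NaCl rinses, cells were lysed in DMSO. Fluorescence (excitation 550 nm, emission 555–750 nm) was compared with dye in DMSO, including the ratio of the 580 and 650 nm peaks.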

Row | logD [2] | Activity [3] | Stability [5] | SMILES | Activity [1] | IC50 [4]
1 | 2.2 |  |  | CCN(CC)c1ccc2c(-c3ccccc3C(=O)O)c3ccc(=[N+](CC)CC)cc-3oc2c1 [RHODAMINE B] |  | 
2 | 0.79 | 68.2 fmol |  | CN(C)c1ccc2cc3ccc(N(C)C)cc3[n+](CCCOc3ccc(-c4c5nc(c(-c6ccccc6)c6ccc([nH]6)c(-c6ccccc6)c6nc(c(-c7ccccc7)c7ccc4[nH]7)C=C6)C=C5)cc3)c2c1.[I-] |  | 3.28 µM
3 | 2.3 | 5.6 fmol |  | Oc1ccc(-c2c3nc(c(-c4ccccc4)c4ccc([nH]4)c(-c4ccccc4)c4nc(c(-c5ccccc5)c5ccc2[nH]5)C=C4)C=C3)cc1 | inactive | 

More lines, now with the values behind:

Row | SMILES | logD [2] | Activity [3] | Stability [5] | Activity [1] | IC50 [4]
4 | CCN(CC)c1ccc2c(-c3ccccc3C(C)=O)c3ccc(=[N+](CC)CC)cc-3oc2c1 |  |  |  | inactive | 
5 | CCN(CC)c1ccc2c(-c3ccccc3C(=O)OCCCOc3ccc(-c4c5nc(c(-c6ccccc6)c6ccc([nH]6)c(-c6ccccc6)c6nc(c(-c7ccccc7)c7ccc4[nH]7)C=C6)C=C5)cc3)c3ccc(=[N+](CC)CC)cc-3oc2c1.[I-] | 3.53 |  | Stable | inactive | 3.95 µM
6 | CN(C)c1ccc2cc3ccc(N(C)C)cc3nc2c1 | -0.99 |  |  |  | 2.29 µM
